Reference: ChEMBL document CHEMBL2146423, “Photoresponsive 5'-cap for the reversible photoregulation of gene expression” (Bioorg Med Chem Lett, 2011)
Active and inactive are the calls of the source. The rule behind the calls is not given here.

Assays:
[1] = Thermal stability of the compound assessed as compound isomerization at 80 degC after 20 hrs; assay type: physicochemical
In short: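 Cis and trans isomers held at 80 °C for 20 h and checked for thermal isomerization. Isomers were generated with a 300 W xenon lamp at 25 °C, 2 cm from the source: 410 nm (103 mW/cm2) or 310 nm (81 mW/cm2), 2 min each. Isomer content measured by HPLC peak area.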

Nucleic Acid [2] = experiment: Binding affinity to Aequorea victoria GFP mRNA in insect cell extract assessed as mRNA translational efficiency at 4.8 mM irradiated with 410 nm monochromatic light for 2 mins measured after 10 hrs by fluorescence assay; assay type: nucleic-acid assay
In short: (§1)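 Capped GFP mRNA made by in vitro T7 transcription (37 °C, 4 h; poly(A)30 template), DNase-digested and purified, then translated in insect cell extract. Before translation the mixture was irradiated at room temperature for 2 min at 410 nm (cis to trans) or 310 nm (trans to cis). GFP read by fluorescence.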

Nucleic Acid [3] = experiment: Binding affinity to Aequorea victoria GFP mRNA in insect cell extract assessed as mRNA translational efficiency at 4.8 mM irradiated with 410 nm monochromatic light for 2 mins measured after 10 hrs by fluorescence assay relative to normal-capped mRNA; assay type: nucleic-acid assay; in short: as §1
Nucleic Acid [4] = experiment: Binding affinity to Aequorea victoria GFP mRNA in insect cell extract assessed as increase in mRNA translation at 4.8 mM irradiated with 310 nm monochromatic light for 2 mins measured after 130 mins by time course fluorescence assay; assay type: nucleic-acid assay
In short: (§2)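 GFP mRNA capped at the 5' end during in vitro T7 transcription (37 °C, 4 h; PCR template carrying a 30-base poly(A) tail), then DNase-treated and purified. Translated in insect cell extract. Sample irradiated 2 min at 310 nm at 0 and 130 min and 2 min at 410 nm at 60 min. GFP fluorescence (ex 480 nm, em 509 nm) recorded over time, with normal-capped mRNA run alongside.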

Nucleic Acid [5] = experiment: Binding affinity to Aequorea victoria GFP mRNA in insect cell extract assessed as inhibition of mRNA translation at 4.8 mM irradiated with 310 nm monochromatic light for 2 mins measured after 10 hrs by fluorescence assay; assay type: nucleic-acid assay; in short: as §1
Nucleic Acid [6] = experiment: Binding affinity to Aequorea victoria GFP mRNA in insect cell extract assessed as increase in mRNA translation at 4.8 mM irradiated with 310 nm monochromatic light for 2 mins measured up to 60 mins by time course fluorescence assay; assay type: nucleic-acid assay; in short: as §2
Nucleic Acid [7] = experiment: Binding affinity to Aequorea victoria GFP mRNA in insect cell extract assessed as inhibition of mRNA translation at 4.8 mM irradiated with 410 nm monochromatic light for 2 mins measured after 10 hrs by fluorescence assay; assay type: nucleic-acid assay; in short: as §1

| Structure (SMILES) | Stability [1] | inhibition (Nucleic Acid [5]) | further results |
| --- | --- | --- | --- |
| CCN(CC)CC.CCN(CC)CC.C[n+]1c(/C=C\c2ccc3ccccc3c2)n([C@@H]2O[C@H](COP(=O)(O)OP(=O)(O)OP(=O)([O-])OC[C@H]3O[C@@H](n4cnc5c(=O)[nH]c(N)nc54)[C@H](O)[C@@H]3O)[C@@H](O)[C@H]2O)c2nc(N)[nH]c(=O)c21 | Stable |  | Activity (Nucleic Acid [2]): Active |
| CCN(CC)CC.CCN(CC)CC.C[n+]1c(/C=C\c2ccccc2)n([C@@H]2O[C@H](COP(=O)([O-])OP(=O)(O)OP(=O)(O)OC[C@H]3O[C@@H](n4cnc5c(=O)[nH]c(N)nc54)[C@H](O)[C@@H]3O)[C@@H](O)[C@H]2O)c2nc(N)[nH]c(=O)c21 | Stable |  | fold change (FC) (Nucleic Acid [3]): 2.2 |

Now from value to molecule, other results behind:

| Stability [1] | inhibition (Nucleic Acid [5]) | Structure (SMILES) | further results |
| --- | --- | --- | --- |
| Stable |  | CCN(CC)CC.CCN(CC)CC.C[n+]1c(/C=C/c2ccccc2)n([C@@H]2O[C@H](COP(=O)([O-])OP(=O)(O)OP(=O)(O)OC[C@H]3O[C@@H](n4cnc5c(=O)[nH]c(N)nc54)[C@H](O)[C@@H]3O)[C@@H](O)[C@H]2O)c2nc(N)[nH]c(=O)c21 |  |
| Stable | Active | CCN(CC)CC.CCN(CC)CC.C[n+]1c(/C=C/c2ccc3ccccc3c2)n([C@@H]2O[C@H](COP(=O)([O-])OP(=O)(O)OP(=O)(O)OC[C@H]3O[C@@H](n4cnc5c(=O)[nH]c(N)nc54)[C@H](O)[C@@H]3O)[C@@H](O)[C@H]2O)c2nc(N)[nH]c(=O)c21 | Activity (Nucleic Acid [4]): inactive; Activity (Nucleic Acid [6]): inactive |
| Stable |  | CCN(CC)CC.CCN(CC)CC.C[n+]1c(/C=C\c2ccc3c(c2)Cc2ccccc2-3)n([C@@H]2O[C@H](COP(=O)(O)OP(=O)(O)OP(=O)([O-])OC[C@H]3O[C@@H](n4cnc5c(=O)[nH]c(N)nc54)[C@H](O)[C@@H]3O)[C@@H](O)[C@H]2O)c2nc(N)[nH]c(=O)c21 | inhibition (Nucleic Acid [7]): Active |
| Stable | Active | CCN(CC)CC.CCN(CC)CC.C[n+]1c(/C=C/c2ccc3c(c2)Cc2ccccc2-3)n([C@@H]2O[C@H](COP(=O)([O-])OP(=O)(O)OP(=O)(O)OC[C@H]3O[C@@H](n4cnc5c(=O)[nH]c(N)nc54)[C@H](O)[C@@H]3O)[C@@H](O)[C@H]2O)c2nc(N)[nH]c(=O)c21 |  |
